# Screens as filed in PubChem.
# This is a sample that favours compounds with a hit; in the whole collection about 12% have one here.
# KCC2 mod – modulates chloride dependent transport by human KCC2; 190,000 tested, 2.2% active; KCC2 cells, thallium flux FluoZin-2 fluorescence; Q9H2X9; B-score of Tl+ flux slope (higher = more flux/activation; lower = inhibition) at 10 µM;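 active means thallium flux slope and its plate-corrected score both differing from the plate sample mean at a set confidence after two filtering rounds, in either direction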;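 further: slope of fluorescence scaled to starting intensity during 10 to 20 s after thallium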
# Target sequence (Q9H2X9 whole entry, looked up): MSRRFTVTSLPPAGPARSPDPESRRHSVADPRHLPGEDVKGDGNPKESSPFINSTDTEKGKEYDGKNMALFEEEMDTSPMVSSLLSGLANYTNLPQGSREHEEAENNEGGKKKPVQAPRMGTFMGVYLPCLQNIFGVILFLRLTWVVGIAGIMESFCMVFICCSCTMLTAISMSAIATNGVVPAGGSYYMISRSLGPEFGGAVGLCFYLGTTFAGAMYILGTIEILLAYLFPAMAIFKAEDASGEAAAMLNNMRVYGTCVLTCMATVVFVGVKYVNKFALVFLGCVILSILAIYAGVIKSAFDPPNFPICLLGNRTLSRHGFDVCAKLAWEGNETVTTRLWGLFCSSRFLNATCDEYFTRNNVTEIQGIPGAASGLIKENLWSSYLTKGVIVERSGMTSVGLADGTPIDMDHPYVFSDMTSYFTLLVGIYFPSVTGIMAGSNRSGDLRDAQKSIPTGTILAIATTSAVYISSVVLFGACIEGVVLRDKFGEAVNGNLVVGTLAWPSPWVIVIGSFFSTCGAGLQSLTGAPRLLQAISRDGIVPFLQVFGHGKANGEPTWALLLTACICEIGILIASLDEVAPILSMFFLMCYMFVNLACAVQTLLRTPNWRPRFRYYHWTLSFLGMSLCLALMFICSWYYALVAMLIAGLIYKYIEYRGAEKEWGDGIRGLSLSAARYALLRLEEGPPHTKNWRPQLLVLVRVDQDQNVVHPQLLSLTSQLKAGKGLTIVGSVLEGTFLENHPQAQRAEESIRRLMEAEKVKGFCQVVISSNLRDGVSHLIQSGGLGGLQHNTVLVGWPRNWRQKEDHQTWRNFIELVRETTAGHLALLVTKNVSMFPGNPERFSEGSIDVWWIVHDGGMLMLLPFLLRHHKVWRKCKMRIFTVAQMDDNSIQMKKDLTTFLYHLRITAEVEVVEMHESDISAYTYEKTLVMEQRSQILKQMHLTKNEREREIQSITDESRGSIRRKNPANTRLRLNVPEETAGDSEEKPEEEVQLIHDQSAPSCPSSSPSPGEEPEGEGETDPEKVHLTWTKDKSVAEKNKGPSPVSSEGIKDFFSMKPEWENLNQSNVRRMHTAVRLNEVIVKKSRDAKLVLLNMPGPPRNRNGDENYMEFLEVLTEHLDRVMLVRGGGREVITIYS
# WT yeast gro inh – growth inhibition of WT yeast, mitochondrial fusion screen; mitochondrial fusion phenotypic screen, WT strain; inhibition, % at 10 µM; 190,000 tested, 2.1% active; AID 1362; in the data active means inhibition above about 58%; tested in S. cerevisiae
# Diaph inh CS – inhibits diaphorase or chemically oxidizes, flagging diaphorase assay artifacts. diaphorase resazurin-to-resorufin fluorescence, NADH, 16 min; bacterial (C. kluyveri) enzyme, not human. inhibition, % at 20 µM. 190,000 tested, 0.69% active. AID 1217;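 active means primary screen inhibition at 20 µM above a set limit, cut at about 50% in these data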;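 further: plate controls were DMSO with full reaction for no effect and wells lacking NADH for full effect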
#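 Assay system: diaphorase enzyme from Clostridium kluyveri; Input: enzyme working solution with 0.14 U/mL diaphorase; Timing: 16 min at room temperature; Technique: resorufin fluorescence, excitation 544 nm, emission 590 nm; Benchmarks: positive control minus NADH, DMSO neutral control.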
# Lmaj promast – reduces viability of Leishmania major promastigotes; resazurin fluorescence viability; inhibition, % at 10 µM; 200,000 tested, 9% active; in the data active means inhibition above about 50%;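 further: promastigotes grown with compound for 44 hours at 28 °C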
# Diaph act CS – counter-screen for diaphorase-based assays: diaphorase activators and chemical reducers; Diaphorase/resazurin coupled assay, resorufin fluorescence, 16 min; active compounds read high; 1 = vehicle wells, 0 = NADH-free wells; activation factor at 20 µM; 190,000 tested, 0.005% active; AID 1229;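 active means diaphorase activity raised at least twofold by the compound at 20 µM; inactive means activation factor below 2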
#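 Material: purified diaphorase enzyme from Clostridium kluyveri; Also added: 0.114 mM NADH and 0.1 mM resazurin, final amounts; Doses: single compound dose of 20 µM, 1% DMSO final; Times: 16 min enzyme reaction, ambient temperature; Detection: resorufin fluorescence, excitation 544 nm, emission 590 nm; Measure: increased resorufin signal from activators or reducing compounds.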
# ROMK mod – human ROMK K+ channel modulation, primary screen; P48048; Tet-inducible ROMK, thallium flux fluorescence; actives lie on both sides; B-score at 10 µM; 130,000 tested, 2% active; AID 1918;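 active means signal ratio slope over the read window, or its plate-corrected B-score, at least 3 SD from the plate mean, either direction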;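 further: B-score of the F/F0 ratio slope over 7 to 12 s after thallium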
# Active calls of the source: *; / = not tested or not shown.
SMILES,KCC2 mod,WT yeast gro inh,Diaph inh CS,Lmaj promast,Diaph act CS,ROMK mod
Cc1ccccc1OCCCn1c(=O)sc2ccccc21,-1.1,31,25,0,0.8,/
C#CCNC(=O)C1=C[C@H](c2ccc(C(F)(F)F)cc2)[C@@H](CCCO)[C@H](OCC)O1,0.1,3,4,4,1,/
CN(Cc1ccccc1)C1=CC(=[N+]2CCCC2)CC(C)(C)C1,0.16,/,/,/,/,/
COc1ccccc1NS(=O)(=O)c1cc(NC(=O)CC(C)(C)C)ccc1N1CCOCC1,-1.9,9,16,98*,0.8,1
CS(=O)(=O)NN1C(=O)c2ccccc2NC1c1c[nH]c2ccccc12 (stereo not drawn),0.7,-3,7,-4,0.9,/
COc1ccccc1NS(=O)(=O)c1cc(NC(=O)c2cccs2)ccc1N1CCOCC1,0.02,/,/,/,/,/
Cc1ccc(-c2nnc3ccc(SCC(=O)N4CCCc5ccccc54)nn23)cc1,-0.63,35,50*,15,0.5,/
COc1cccc(CN2CCN(Cc3cc(OC)c(OC)cc3[N+](=O)[O-])CC2)c1,0.14,-20,50*,60*,0.5,-1.8
Nn1cc(-c2ccccc2)nc1SCC(=O)N1CCN(S(=O)(=O)c2ccc(Cl)cc2)CC1,-2.3,18,54*,0,0.5,/
COCCN1C=C(C(=O)OC)C(c2cc(Br)c(OC)c(OC)c2)C(C(=O)OC)=C1,0.32,2,11,100*,0.9,/
O=C(COc1ccccc1)Nc1ccc(Cl)cc1Cl,/,-9,10,-9,0.9,/
Cc1cc(NCCCN2CCOCC2)n2nc(C)c(-c3ccccc3)c2n1,/,8,9,66*,0.9,0.42
CCn1c(Cc2cccs2)nnc1SCC(=O)NC(C)(C)C,0.88,-15,-6,0,1.1,-0.0021
COc1cc(/C=C/C(=O)OCC(=O)N2CCN(C(=O)c3ccco3)CC2)ccc1O,-1.1,14,14,-3,0.9,-0.57
COc1cc(/C=C(\C#N)C(=O)Nc2cccc3ncccc23)ccc1O,-1.6,8,13,100*,0.9,0.41
O=C(Nc1nc2ccccc2n1Cc1ccccc1)c1ccco1,/,14,0,73*,1,/
CCOC(=O)N1CCN(C(=O)c2ccccc2NC(=O)c2ccc(C(C)(C)C)cc2)CC1,0.046,29,14,74*,0.9,/
CCOC(=O)C1(S(=O)(=O)c2ccc(Cl)cc2)CCN(Cc2ccc(C)cc2)CC1,-0.3,72*,15,28,0.8,/
Cc1nn(-c2ccccc2)c(-c2ccccc2[N+](=O)[O-])c1C(=O)O,-0.44,/,/,/,/,/
CCN(Cc1ccccc1)C(=O)C1CCN(CC2CC=CCC2)CC1 (stereo not drawn),-0.17,9,0,98*,1,-2
CCC(C)C(NC(=O)C1CCC(C)CC1)C(=O)NC(CCSC)C(=O)OC (stereo not drawn),/,-28,10,68*,0.9,0.27
C/C=C/c1ccc(OCC(=O)O)c(OC)c1,0.45,/,/,/,/,/
COc1ccc(-c2cc(C(=O)Nc3nc4ccccc4s3)c3ccccc3n2)cc1OC,1.8,24,19,98*,0.8,0.76
OCCNCc1cc(Br)ccc1OCc1ccccc1,-0.35,3,5,4,1,/
Cc1ccc2nc(/C(C#N)=C\c3cc(O)ccc3[N+](=O)[O-])[nH]c2c1,-0.65,-8,24,-3,0.8,0.8
SMILES,KCC2 mod,WT yeast gro inh,Diaph inh CS,Lmaj promast,Diaph act CS,ROMK mod
COC(=O)c1cc2n3ccccc3c(C)c(-c3ccccc3)c-2c1C(=O)OC,-0.22,-12,57*,17,0.4,-1.8
CCC(CC)=N/N=C/c1c(O)n(CC)c2cc(C3=NNC(=O)CC3)ccc12,-0.0064,-8,14,3,0.9,-0.11
COc1cc(Cl)cc(C(=O)O)c1OCC(=O)O,-0.82,1,6,3,0.9,0.59
O=C(O)CC[C@@H](C(=O)O)N1C(=O)c2ccccc2C1=O,-1.8,/,/,/,/,/
O=C(Cn1nnc2ccccc2c1=O)Nc1cccc(S(=O)(=O)N2CCOCC2)c1,0.88,0,-6,15,1.1,0.31
CC(=O)Nc1ccc(S(=O)(=O)N2CCN(C34CC5CC(CC(C5)C3)C4)CC2)cc1,/,6,7,-1,0.9,-0.82
Cc1cccc2cc(CN(Cc3ccco3)C(c3nnnn3CCc3ccccc3)C(C)C)c(=O)[nH]c12 (stereo not drawn),-0.98,25,12,87*,0.9,/
Cc1ccc(-n2c(=S)[nH]c3c(oc4ccccc43)c2=O)cc1,1.6,0,66*,-7,0.3,/
COc1ccc(N(CC(=O)NCc2ccc3c(c2)OCO3)C(=O)CCC(=O)Nc2ccccn2)cc1,0.02,13,/,-2,/,0.13
COc1coc(/C=C/C(=O)O)cc1=O,-0.34,-10,9,-5,0.9,-0.88
CN1CCN(c2ccc(Cl)cc2NC(=O)c2cccc(S(=O)(=O)N(C)C)c2)CC1,0.95,9,-2,99*,1,-0.033
c1ccc2cc(CSCc3nc4ccccc4[nH]3)ccc2c1,-0.11,74*,19,19,0.8,-0.69
CC(C)OCCCn1c(=S)[nH]c2cc3c(cc2c1=O)OCO3,12*,10,1,4,1,/
O=C(NN=C1c2ccccc2-c2ccccc21)c1cccc(Br)c1,60*,12,15,89*,0.9,/
COc1ccc(C(=O)N(Cc2nc(-c3ccc(C)cc3)no2)C2CCCCC2)cc1OC,/,65*,24,10,0.8,/
Cc1cc2c(C)nc(-c3ccccc3)nc2o1,1.3,0,10,-2,0.9,-1.1
COc1cc(OC)c(C2CC(=O)N3CN(C)CSC3=C2C#N)cc1OC (stereo not drawn),/,10,36,-3,0.6,/
Cc1nc(C(F)(F)F)nc(Nc2ccc(N=Nc3ccccc3)cc2)c1C#N,0.96,0,6,-1,0.9,/
O=[N+]([O-])c1cccc(-c2nc3ccccc3s/c2=N/O)c1,-2.6,/,/,/,/,/
CC(C)(C)C(=O)Nc1ccc(C(=O)N/N=C/c2ccccc2OC(=O)c2ccc(Cl)cc2)cc1,-2.9,-9,2,55*,1,0.11
O=C(COC(=O)C1CCCN1C(=O)C12CC3CC(CC(C3)C1)C2)c1ccc(Br)cc1 (stereo not drawn),-0.13,9,-5,-4,1,-0.021
